Assay results from the RNAGym collection of RNA variant scans (doi:10.1126/science.aae0568).
Fewer inactive variants are shown than the library holds.

B1: tRNA (parent)
chain: GUUCCGUUGGCGUAAUGGUAACGCGUCUCCCUCCUAAGGAGAAGACUGCGGGUUCGAGUCCCGUACGGAACG

Variants of: B1
Assay: yeast fitness relative to wild type (ratio to wild type); higher = fitter; tRNA-Arg(CCU), competitive growth, 37 C, YPD
Procedure, shortened: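 Variants of the tRNA-Arg(CCU) gene were chemically synthesised with a 3% per-site mutation rate across 69 sites and placed at the native genomic locus in Saccharomyces cerevisiae. Six parallel replicates of the pooled strains were competed in YPD at 37°C for 24 hours, and gene amplicons from the start and end populations were read by 100-nucleotide paired-end sequencing. Darwinian fitness relative to wild type was derived from changes in genotype frequencies. Genotypes required ≥ 100 starting reads, and estimates < 0.5 were set to 0.5.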

| Variant | yeast fitness |
| --- | --- |
| GUUGCGUUGGCGUAAUGGUAACGCGUCUCCCUUCUAAGGAGAAGUCUGCGGGUUCGAGUGCCGUACGGAACG [C4G C33U A45U C60G] | ≤ 0.5 |
| GUUGCGUUGGCGUAAUGGUAACGCGUCUCCCUCCUAAGGAGAAGACUGCGGGUUGGAGUCCCAUACGGAACG [C4G C55G G63A] | 0.558 |
| GUUGCGUUGGCGUAAUGGUAACGCGUCUGCCUCCUAAGGAGAAGACUGUGGGUUCGAGUCCCGUACGGAACG [C4G C29G C49U] | 0.588 |
| GUUGCGUUGGCGUAAUGGUAACGCGUCUCCCUCAUAAGGAGAAGACUGCGGGUCCGAGUCCCGUACGGAACG [C4G C34A U54C] | 0.54 |
| GUUGCGUUGGCGUAAUGGUAACGCGUCUUCCUCCUAAGGAGAAGACUGCGGGUUCAAGUCCCGUCCGGACCG [C4G C29U G56A A65C A70C] | 0.77 |
| GUUGCGUUGGCGUAAUGGUAACGCGUCUCCCUCCUAAGGAGAAGAGUGCGGGUUCGAGUCCCGUACGGAACG [C4G C46G] | 0.854 |
| GUUGCGUUGGCGUAAUGGUAACGCGUCUGCCUCCUAAGGAGAAGAUUGCGGGUUCGAGUCCCGUACGGAACG [C4G C29G C46U] | ≤ 0.5 |
| GUUGCGUUGGCGUAAUGGUAACGCGUCUCGCUACUAAGGAGAAGACUGCGGGUUCGAGUCCCGUACGGAGCG [C4G C30G C33A A70G] | ≤ 0.5 |
| GUUGCGUUGGCGUAAUGGUAACGCGUCUCGCUCCUAAGGAGAAGACUGCGGGUUUGAGUCCCGUACGGAACG [C4G C30G C55U] | ≤ 0.5 |
| GUUGCGUUGGCGUAAUGGUAACGCGUCUCCCUCCUAAGGAGAAGACUGUGGGUGCGAGUCCCGUACGGAACG [C4G C49U U54G] | ≤ 0.5 |
| GUUGCGUUGGCGUAAUGGUAACGCGUCUCCCUCCUAAGGAGAAGACUGCGGGUUAGUGUCCCGUACGGAACG [C4G C55A A57U] | ≤ 0.5 |
| GUUGCGUUGGCGUAAUGGUAACGCGUCUCCCUCCUAAGGAGAAGAGUGCGGGUUCGAGUCCCGUACGGUACG [C4G C46G A69U] | 0.721 |
| GUUGCGUUGGCGUAAUGGUAACGCGUCUACCUCCUAAGGAGAAGACUGCGGGUUCGAGUUGCGUACGGAACG [C4G C29A C60U C61G] | ≤ 0.5 |
| GUUGCGUUGGCGUAAUGGUAACGCGUCUCACUCCUAAGGAGAAGACUGCGGGUUCGAGUCCAGUACGGAACG [C4G C30A C62A] | ≤ 0.5 |
| GUUGCGUUGGCGUAAUGGUAACGCGUCUCACUCCUAAGGAGAAGACUGCGGGUUCGAGUCCUGUACGGAACG [C4G C30A C62U] | 0.526 |
| GUUGCGUUGGCGUAAUGGUAACGCGUCUCCCUCCUAAGGAGAAGAUUGCGGGUUCGAGUCCCGUACCGAACG [C4G C46U G67C] | 0.597 |
| GUUGCGUUGGCGUAAUGGUAACGCGUCUGCCUCCUCUGGCGAAGGCUGCGAGUUCGAGUCCCGUACGGAACG [C4G C29G A36C A37U A40C A45G G51A] | 0.503 |
| GUUGCGUUGGCGUAAUGGUAACGCGUCUCCCUUCUAAGGAGACGACUGCGGGUUCGAGUCCCGUACGGAACG [C4G C33U A43C] | ≤ 0.5 |
| GUUGCGUUGGCGUAAUGGUAACGCGUCUCGCUCCUAAGGAGUAGACUGCGGGUUUGAGUCCCGUAAGGAACG [C4G C30G A42U C55U C66A] | ≤ 0.5 |

| Variant | yeast fitness |
| --- | --- |
| GUUGCGUUGGCGUAAUGGUAACGCGUCUCCAUCCUAAGGAGCAGAGUGCGGGUUCGAGUCCCGUACGGAACG [C4G C31A A42C C46G] | 0.561 |
| GUUGCGUUGGCGUAAUGGUAACGCGUCUCGCUCCUAAGGAGAAGACUGCGGGUUCGAAUCCCGUACGGAACG [C4G C30G G58A] | ≤ 0.5 |
| GUUGCGUUGGCGUAAUGGUAACGCGUUUCCUUCCUAAGGAGAAGACUGCGGGUUCGAGUCCCGUACGGAACG [C4G C27U C31U] | 0.652 |
| GUUGCGUUGGCGUAAUGGUAACGCGUCUCCCUCCUAAGGAGAAGACUGGGGGUUCGAGUCCCGGGCGGAUCG [C4G C49G U64G A65G A70U] | ≤ 0.5 |
| GUUGCGUUGGCGUAAUGGUAACGCGUCUCCCUGCUAAGGAGUAGACGGCGGGUACGAGUCACGUACGGAACG [C4G C33G A42U U47G U54A C61A] | ≤ 0.5 |
| GUUGCGUUGGCGUAAUGGUAACGCGUCUCCCUCUUAAGGAGAAGACUGAGGGUUCGAGUCCCGUACGGAACG [C4G C34U C49A] | 0.61 |
| GUUGCGUUGGCGUAAUGGUAACGCGUCUCCCUCCUAAGGAGAAGACUGUGGAUUCGAGUGCCGUACGGAACG [C4G C49U G52A C60G] | ≤ 0.5 |
| GUUGCGUUGGCGUAAUGGUAACGCGUCUCACUCCUAAGGAGAAGACUGCGGGUUCGAGUCCCGUACGGAUCG [C4G C30A A70U] | 0.695 |
| GUUGCGUUGGCGUAAUGGUAACGCGUCUCCCUCGUAAGGAGAAGACAGAGGGUUCGAGUCCCGUGCGGAACG [C4G C34G U47A C49A A65G] | 0.519 |
| GUUGCGUUGGCGUAAUGGUAACGCGUCUCGCUCCUAAGGAGCAGACUGCGGGUUGGAGUCCCGUACGGAACG [C4G C30G A42C C55G] | ≤ 0.5 |
| GUUGCGUUGGCGUAAUGGUAACGCGUCUCCCUCUUAAGGAGAAGACUGAGGGUUCGAGUCCCGUACGCAACG [C4G C34U C49A G68C] | ≤ 0.5 |
| GUUGCGUUGGCGUAAUGGUAACGCGUCUCCCUGCUCAGGAGAAGACUGCGGGUUCGAGUCCCGUAUGGAACG [C4G C33G A36C C66U] | ≤ 0.5 |
| GUUGCGUUGGCGUAAUGGUAACGCGUCUACCUGCUAAGGAGAAGCCUGCGGGUUCGAGUCCCGUACCGAACG [C4G C29A C33G A45C G67C] | ≤ 0.5 |
| GUUGCGUUGGCGUAAUGGUAACGCGUCUCGCCCCUAAGGAGAAGACUGCGGGUUCGAGUCCCGUACGGAACG [C4G C30G U32C] | ≤ 0.5 |
| GUUGCGUUGGCGUAAUGGUAACGCGUCUCUCUCCUAAGGAGAAGACUGCGGGUUCGAGUCCCCUACGGAACG [C4G C30U G63C] | 0.628 |
| GUUGCGUUGGCGUAAUGGUAACGCGUCUCGCUGCUAAGGAGAAGACUGCGGGUUCGAGUCCCGUAUGGAACG [C4G C30G C33G C66U] | ≤ 0.5 |
| GUUGCGUUGGCGUAAUGGUAACGCGUCUCCCUGCCAAGGAGAAGACUGCGGGUUCGAGACCCGUACGGUACG [C4G C33G U35C U59A A69U] | ≤ 0.5 |
| GUUGCGUUGGCGUAAUGGUAACGCGUCUCCCUGCUAAGGAGAAGACUGCGGGUUCGAGUCCCGUACAGAACG [C4G C33G G67A] | ≤ 0.5 |
| GUUGCGUUGGCGUAAUGGUAACGCGUCUCUCUCCUAAGGAAAAGACUGCGGGUUCGAGUCCCGUACGGAACG [C4G C30U G41A] | 0.532 |
